We go through 5 compounds from ChEMBL document CHEMBL4834426, “Antimalarial Benzimidazole Derivatives Incorporating Phenolic Mannich Base Side Chains Inhibit Microtubule and Hemozoin Formation: Structure-Activity Relationship and In Vivo Oral Efficacy Studies” (J Med Chem, 2021).

The nature of data set [1]: Resistance index, ratio of IC50 for antimalarial activity against asexual blood stage multi drug-resistant Plasmodium falciparum K1 to IC50 for antimalarial activity against asexual blood stage drug-sensitive Plasmodium falciparum NF54. It counts as functional. The method in brief:
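Resistance index is IC₅₀(K1)/IC₅₀(NF54). Both IC₅₀s came from the [³H]-hypoxanthine incorporation assay, as means of ≥2 independent experiments.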

Data set [2] concerns Plasmodium falciparum. The experiment in a line: Antimalarial activity against asexual blood stage drug-sensitive Plasmodium falciparum NF54 infected in erythrocytes assessed as reduction in parasitemia incubated up to 72 hrs by [3H]hypoxanthine incorporation assay. It counts as functional, organism-based. Summed up:
(§1)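 [³H]-Hypoxanthine incorporation assay (modified) on asexual blood-stage P. falciparum in vitro. IC₅₀ values are means of ≥2 independent experiments.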

The nature of data set [3]: Metabolic stability in human liver microsomes assessed as compound remaining at 1 uM incubated for 30 mins by LC-MS/MS analysis. It is filed as ADME, Microsome. Particulars: read-out: Stabilty. The method in brief:
(§2)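 Single-point design: 1 μM compound with 0.4 mg/mL liver microsomes in 0.1 M phosphate buffer pH 7.4 for 30 min. Quenched with ice-cold acetonitrile containing carbamazepine internal standard, centrifuged, analyzed by LC−MS/MS. Percent remaining from internal-standard-corrected peak areas at 30 min versus 0 min. Propranolol, midazolam and MMV390048 as controls.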

Data set [4] has as its system Plasmodium falciparum. The experiment in a line: Antiplasmodial activity against […] Plasmodium falciparum NF54 late gametocytes transfected with GFP-Luc […] at 1 uM incubated for 48 hrs by microscopy based luciferase reporter gene assay relative to control. It is filed as functional. Summed up: (§3)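 NF54-Pfs16-GFP-Luc gametocytes, assays set up day 5 (early, stage II/III) or day 10 (late, stage IV/V). Culture at 2−3% gametocytemia, 1.5% hematocrit, 48 h drug exposure at 37 °C under 90% N₂/5% O₂/5% CO₂. Lysates mixed with luciferin; bioluminescence read with 10 s integration. Dual-point: one biological repeat in technical triplicate. Methylene blue (5 μM) reference.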
On the technique in general: Reporter assays use an easily measured gene product as a stand-in for the process of interest.

Data set [5] can be described thus: Metabolic stability in rat liver microsomes assessed as compound remaining at 1 uM incubated for 30 mins by LC-MS/MS analysis. It counts as ADME, Microsome. Particulars: read-out: Stabilty. The method in brief:
as §2
Background: Microsomes from liver hold many membrane-bound enzymes, among them those of drug oxidation.

A short description of data set [6]: Metabolic stability in mouse liver microsomes assessed as compound remaining at 1 uM incubated for 30 mins by LC-MS/MS analysis. The settings on record: read-out: Stabilty. It is filed as ADME, Microsome. The method in brief: as §2
For data set [7], the system named is Plasmodium falciparum. The experiment in a line: Antiplasmodial activity against […] Plasmodium falciparum NF54 early gametocytes transfected with GFP-Luc […] at 1 uM incubated for 48 hrs by microscopy based luciferase reporter gene assay relative to control. It counts as functional. Summed up:
as §3

Another data set deals with CHO. The experiment in a line: Cytotoxicity against CHO cells assessed as inhibition of cell viability by MTT assay. It is filed as cell-based. The settings on record: Cricetulus griseus. (In general: Tetrazolium dyes change colour on reduction, which living cells bring about.)
The nature of data set [8]: Selectivity index, ratio of IC50 for Cytotoxicity against CHO cells assessed as inhibition of cell viability by MTT assay to IC50 for antimalarial activity against asexual blood stage Plasmodium falciparum NF54 assessed as reduction in parasitemia incubated up to 72 hrs by [3H]hypoxanthine incorporation assay. It is filed as toxicity, cell-based. The settings on record: hamster, read-out: Selectivity Index. The method in brief:
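Selectivity index is IC₅₀(CHO)/IC₅₀(NF54). […] IC₅₀ came from nonlinear dose-response fitting. Parasite IC₅₀ came from the [³H]-hypoxanthine assay.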

The subject of data set [9] is Plasmodium falciparum. Kind of data set: Antiplasmodial activity against […] Plasmodium falciparum NF54 early gametocytes transfected with GFP-Luc […] incubated for 48 hrs by microscopy based luciferase reporter gene assay relative to control. It counts as functional, organism-based. The settings on record: NF54, 48 h. The method in brief: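 Transgenic NF54-Pfs16-GFP-Luc gametocytes, read by luciferase reporter. Early assays were set up on day 5 (50% stage II/50% stage III) and late assays on day 10 (40% stage IV/60% stage V). Luciferin was added to lysates at room temperature and bioluminescence read. Methylene blue (5 μM) was the reference. Single-point screens at 1 and 5 μM used n=1 in technical triplicate. IC₅₀ came from a normalized nonlinear fit, n≥3 in triplicate.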

Data set [10] has as its system Plasmodium falciparum. The experiment in a line: Antiplasmodial activity against […] Plasmodium falciparum NF54 early gametocytes transfected with GFP-Luc […] at 5 uM incubated for 48 hrs by microscopy based luciferase reporter gene assay relative to control. It is filed as functional. The method in brief:
as §3

The nature of data set [11]: Kinetic solubility of the compound in pH 6.5 incubated for 24 hrs by HPLC-DAD analysis. It counts as physicochemical. The settings on record: buffer, read-out: Kinetic_solubility. The method in brief:
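Miniaturized shake-flask method. 10 mM DMSO stock dried down, phosphate buffer pH 6.5 added, shaken 24 h at 25 °C. Centrifuged 3500g for 15 min; supernatant analyzed by HPLC-DAD against 10−220 μM DMSO calibration curve. Reserpine, hydrocortisone and MMV390048 as controls.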

Data set [12] relates to Plasmodium falciparum. Kind of data set: Antiplasmodial activity against […] Plasmodium falciparum NF54 late gametocytes transfected with GFP-Luc […] at 5 uM incubated for 48 hrs by microscopy based luciferase reporter gene assay relative to control. It is filed as functional. Summed up: as §3
For data set [13], the system named is Plasmodium falciparum. Kind of data set: Antimalarial activity against asexual blood stage multi drug-resistant Plasmodium falciparum K1 infected in erythrocytes assessed as reduction in parasitemia incubated up to 72 hrs by [3H]hypoxanthine incorporation assay. It counts as functional, organism-based. The method in brief: as §1

In brackets after ≈: the same amount, converted by molar mass.

Usually IC50 stands for the concentration at which inhibition is half-maximal. In general, inhibition refers to how much of the control response was suppressed. For `CCN(CC)Cc1cc(C)cc(Nc2nc3ccccc3n2Cc2ccc(C(F)(F)F)cc2)c1O`, in [1], the Ratio IC50 came out at 0.32. Besides, the IC50 in the data set with Plasmodium falciparum [2] worked out at 190 nM; in the data set with CHO, 29300 nM; in the data set on Plasmodium falciparum [9] it was 110 nM; with Plasmodium falciparum [13] it was 60 nM. Besides, the remaining at 0.5 h, 1 µM is 36% in data set [3], less than 7% in data set [5] and less than 7% in data set [6]. The inhibition at 1 µM in the data set on Plasmodium falciparum [4] was determined as 41%; in the data set with Plasmodium falciparum [7], 91%. Moreover, the selectivity ratio at 72 h in data set [8] was 154. The inhibition at 5 µM with Plasmodium falciparum [10] was determined as 97%; with Plasmodium falciparum [12], 62%. The solubility kinetic at 24 h in [11] is less than 5 µM.
On to `Cc1cc(CNC(C)(C)C)c(O)c(Nc2nc3cc(F)c(F)cc3n2Cc2ccc(C(F)(F)F)cc2)c1`, for which the Ratio IC50 in [1] amounted to 0.6. In addition, the IC50 in the data set with Plasmodium falciparum [2] was found to be 250 nM; in the data set on CHO it was 10000 nM; in the data set on Plasmodium falciparum [9], 520 nM; in the data set with Plasmodium falciparum [13] it was 150 nM. The remaining at 0.5 h, 1 µM in data set [3] is 90%; in [5], 89%; in data set [6], greater than 99%. Further, the inhibition at 1 µM came to 0% in the data set on Plasmodium falciparum [4] and 60% in the data set with Plasmodium falciparum [7]. For the same compound, in [8], the selectivity ratio at 72 h came to 40.2. For the same compound, the inhibition at 5 µM with Plasmodium falciparum [10] came out at 96%; in the data set on Plasmodium falciparum [12], 73%. The solubility kinetic at 24 h in [11] is less than 5 µM.
Regarding `CCNCc1cc(C)cc(Nc2nc3ccccc3n2Cc2ccc(C(F)(F)F)cc2)c1O`, the Ratio IC50 in data set [1] is 0.39. For the same compound, the IC50 came out at 780 nM in the data set with Plasmodium falciparum [2], 18800 nM in the data set on CHO, 990 nM in the data set with Plasmodium falciparum [9] and 300 nM in the data set with Plasmodium falciparum [13]. Also, the remaining at 0.5 h, 1 µM in data set [3] came to 98%; in [5] it was 51%; in data set [6], 52%. Further, the inhibition at 1 µM in the data set on Plasmodium falciparum [4] was 0%; in the data set with Plasmodium falciparum [7], 30%. Besides, in data set [8], the selectivity ratio at 72 h came out at 24.1. Further, the figures for the inhibition at 5 µM with Plasmodium falciparum [10] and with Plasmodium falciparum [12] were 95% and 14%, respectively. In addition, the solubility kinetic at 24 h in data set [11] was determined as 35 µM (≈ 15.9 µg/mL).
For `CCN(CC)Cc1cccc(Nc2nc3ccccc3n2Cc2ccc(C(F)(F)F)cc2)c1O`, the Ratio IC50 in data set [1] was found to be 0.3. In addition, the IC50 in the data set on Plasmodium falciparum [2] is 440 nM; with CHO it was greater than 50000 nM; with Plasmodium falciparum [9] it was 1450 nM; in the data set on Plasmodium falciparum [13], 130 nM. The results for the inhibition at 1 µM in the data set with Plasmodium falciparum [4] and with Plasmodium falciparum [7] were 35% and 71%, respectively. In addition, in data set [8], the selectivity ratio at 72 h is greater than 113. Further, the inhibition at 5 µM was found to be 93% with Plasmodium falciparum [10] and 56% in the data set with Plasmodium falciparum [12].
Take `CC(C)(C)NCc1cc(Cl)cc(Nc2nc3ccccc3n2Cc2ccc(C(F)(F)F)cc2)c1O`: in data set [1], the Ratio IC50 came to 0.21. Further, the IC50 in the data set on Plasmodium falciparum [2] came out at 280 nM; in the data set on CHO, 36300 nM; in the data set on Plasmodium falciparum [9] it was 590 nM; in the data set with Plasmodium falciparum [13], 60 nM. Further, the remaining at 0.5 h, 1 µM in [3] is 81%; in data set [5] it was 9%; in data set [6] it was 36%. Moreover, the inhibition at 1 µM in the data set on Plasmodium falciparum [4] stood at 0%; in the data set on Plasmodium falciparum [7], 44%. Besides, in data set [8], the selectivity ratio at 72 h was determined as 130. Besides, the results for the inhibition at 5 µM with Plasmodium falciparum [10] and in the data set with Plasmodium falciparum [12] were 92% and 0%, respectively. In [11], the solubility kinetic at 24 h is less than 5 µM.
